Measurements: BindingDB's records for doi:10.1021/acs.jmedchem.6b00914 (Amri, 2016)

Molecular target: T1, Sodium- and chloride-dependent glycine transporter 2 (Homo sapiens, UniProt Q9Y345)
T1 sequence (Q9Y345 whole entry): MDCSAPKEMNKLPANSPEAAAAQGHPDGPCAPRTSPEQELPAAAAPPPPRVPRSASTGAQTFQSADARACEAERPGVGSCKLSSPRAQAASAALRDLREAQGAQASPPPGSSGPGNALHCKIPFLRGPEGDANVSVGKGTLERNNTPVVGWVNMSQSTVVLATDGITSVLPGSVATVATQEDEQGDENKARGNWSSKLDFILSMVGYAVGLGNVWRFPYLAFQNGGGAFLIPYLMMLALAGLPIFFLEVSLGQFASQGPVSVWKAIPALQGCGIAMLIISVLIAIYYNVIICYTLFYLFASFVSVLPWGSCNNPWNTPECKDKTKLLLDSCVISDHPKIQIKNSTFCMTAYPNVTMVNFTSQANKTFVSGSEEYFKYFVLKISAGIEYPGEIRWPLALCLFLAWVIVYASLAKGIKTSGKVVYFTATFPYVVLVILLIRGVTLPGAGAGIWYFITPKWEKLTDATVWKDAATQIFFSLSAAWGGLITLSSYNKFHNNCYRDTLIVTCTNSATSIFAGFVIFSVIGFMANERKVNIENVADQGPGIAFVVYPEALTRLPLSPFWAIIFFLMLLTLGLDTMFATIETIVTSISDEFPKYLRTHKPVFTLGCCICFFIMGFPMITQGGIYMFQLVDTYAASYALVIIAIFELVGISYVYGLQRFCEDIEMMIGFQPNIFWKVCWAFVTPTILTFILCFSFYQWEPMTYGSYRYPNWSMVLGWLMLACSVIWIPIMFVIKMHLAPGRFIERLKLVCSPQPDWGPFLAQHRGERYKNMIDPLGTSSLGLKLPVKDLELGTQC
Assay: Inhibition of human glycine transporter-2 expressed in HEK293 cells assessed as reduction in [14C]glycine uptake preincubated for 10 mins followed by [14C]glycine addition measured after 3 hrs by scintillation proximity assay
Method in brief: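 HEK293 cells stably transfected with GlyT-2 (Geneticin-selected polyclonal population) were plated on poly-L-lysine-coated plates in DMEM/10% FBS and incubated overnight. The [¹⁴C]glycine uptake SPA was then run as for JAR cells: uptake buffer, 10 min room-temperature preincubation, 3 h incubation at 37 °C.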

IC50: > 75 µM
SMILES: CC(NC(=O)c1ccc(C(F)(F)F)cc1Cl)C1(N2CCN(S(=O)(=O)c3cn(C)nn3)CC2)CCC(F)(F)CC1 (stereo unspecified)
